The values that follow come from the EternaBench riboswitch data.

The data set concerns MS2 coat protein. In words: apparent Kd, MS2 coat protein; higher = weaker binding; RNA-MaP array; FMN 200 µM where present. In a few lines: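 In 100 mM Tris-HCl pH 7.5, 80 mM KCl, 4 mM MgCl2, BSA, DTT, yeast tRNA and Tween-20, SNAP-549-labelled MS2 coat protein was titrated from 0.7 or 1.5 nM, doubling to 3 µM, over designs transcribed by stalled E. coli RNA polymerase on Illumina sequencing-chip clusters. This was done first without ligand, then with ligand held constant. After green signal was normalised to red-channel RNA signal and control-cluster median Fmax, the apparent Kd was taken as the median of filtered per-cluster binding-curve fits.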

Setting [1] is: designed as: OFF switch for flavin mononucleotide, no ligand.
Where [2] appears, read: ligand present: flavin mononucleotide, designed as: OFF switch for flavin mononucleotide.
Setting [3] is: designed as: ON switch for flavin mononucleotide, no ligand.
Where [4] appears, read: ligand present: flavin mononucleotide, designed as: ON switch for flavin mononucleotide.

On to “CUGAUGUCAGGAUAUCAGAAAAGGUGCGAGGACGCACCAAAUGAGAAGGGACAUGAGGAUCACCCAUGUAAAAC”, for which the “apparent Kd” value is, setting by setting: under setting [1], 22.3 nM; under setting [2], 139 nM.

Turning to “GCAUUUUAUGCAGGAUAUUGAAUUCGGAUUAAACAAGAAGGGCAUAACAUGAGGAUCACCCAUGUUUUAUAGGUAUCUAUGAAC”, the “apparent Kd” value by setting is: under setting [1], 53.1 nM; under setting [2], 116 nM.

With “UCACAGGUUUAAGGCGUUCCCAGACAUGAGGAUCACCCAUGUAGAAGGACCGUAAGAAAUUUUCGGUAGGAUAUACAUUCAGGG”, the “apparent Kd” value reads like this: under setting [1], 28 nM; under setting [2], 31.9 nM.

Regarding “ACGACGAAAGUCGAACGAUGAUCGAGAAGGACAUGAGGAUCACCCAUGUUCCCUGUAACAGGCAUGUAGGAUAUCGAUCAUCGA”, the “apparent Kd” value by setting is: under setting [1], 3.99 nM; under setting [2], 7.18 nM.

Regarding “UAUUAUGUCAGAGGAUAUAUAAAUAAAUUUAUAACAUGAGGAUCACCCAUGUACUUUAGUGUGAGGUAGAAGGUUGAUAAGAUA”, the “apparent Kd” value by setting is: under setting [3], 37.2 nM; under setting [4], 22.6 nM.

Regarding “AAGUAGAUCCGAGGAUAUACAAUCCGGAAACGGUACAUGAGGAUCACCCAUGUAGAAGGCGGAUCUACAGGUACUAAAGUACCC”, the “apparent Kd” value by setting is: under setting [1], 5.61 nM; under setting [2], 8.06 nM.

Consider “GCGCAGUCAGGAUAUGCCGCUUGCGAUCACCGUUGGCAAAGGCAGAAGGGACAUGAGGAUCACCCAUGUGGCGC”, for which the “apparent Kd” value by setting is: under setting [1], 19.3 nM; under setting [2], 22.9 nM.

As to “UUUACGGGAGGAUAUACAUGAGGAUCACCCAUGUAACGGUGUGUAAUAUAUAUUGCGUGUAGAAGGUUUGUGGG”, the “apparent Kd” value was 79.3 nM under setting [1] and 78.6 nM under setting [2].

On to “CCCAGUUAGGAAGGAUAUUGUACAUGAGGAUCACCCAUGUAAUAAAUGAGGAUCACGGAUGUAUACAAGAAGGUCCGGAUAGGC”, for which the “apparent Kd” value is 70.4 nM under setting [1] and 140 nM under setting [2].

Consider “AUCAGCUCGUCAGGAUAUACGUCACUGCGUCAGUAGUGUGGUAAGAUCACAUGAGGAUCACCCAUGUAGAAGGGACGAGCUGAU”, for which the “apparent Kd” value runs as follows: under setting [1], 14.5 nM; under setting [2], 284 nM.

On to “GUUGCUUUCCGAGGAUAUUCAGGGCGUGGCUAUACAUGAGGAUCACCCAUGUGGCGGAAGCCUAGGGAGAAGGCGGGCUGCUUC”, for which the “apparent Kd” value under setting [3] came out at 18.4 nM and the “apparent Kd” value under setting [4] amounted to 16.3 nM.

On to “UCACGGGAUUGAGGAUAUAUAUUAAUUUUUUUUAUAGAAGGCAAAAUGUUAGAUUAUUCACUAUACAUGAGGAUCACCCAUGUU”, for which the “apparent Kd” value under setting [2] is 22.7 nM.

For “AACUGACAUGAGGAUCACCCAUGUCAGGAUAUGCUUCAUAAAAACAAACAAAAAUGAUGCAGAAGGGACAUGGA”, the “apparent Kd” value was 16.6 nM under setting [1] and 41.6 nM under setting [2].

“GUCAGCUCGUGAGGAUAUAUAACACUGCUUCGGCAGUGUAUUAAGAUCACAUGAGGAUCACCCAUGUAGAAGGCACGAGCUGAU”: the “apparent Kd” value by setting is: under setting [1], 5.04 nM; under setting [2], 8.94 nM.

Turning to “GGAUCGAGUGUGAGGAUAUGCUGGUCCUUGGAUCAGCAGAAGGCACAUGAGGAUCACCCAUGUCCAAGCGGUCC”, the “apparent Kd” value is, setting by setting: under setting [1], 152 nM; under setting [2], 701 nM.

On to “UCGACCAGCGCCAGUCGAACAUGAGGAUCACCCAUGUACUCCAGAAGGCCGCCCAAGAACGGAGUGGAGGAUAUGGAGGUUCUC”, for which the “apparent Kd” value under setting [3] is 37.7 nM and the “apparent Kd” value under setting [4] amounted to 33.2 nM.

As for “AAGUAGAUCCGAGGAUAUACAAAGUGGAAUCGCUACAUGAGGAUCACCCAUGUAGAAGGCGGAUCUACAGGUACUAAAGUACCA”, the “apparent Kd” value reads like this: under setting [1], 8.01 nM; under setting [2], 68.3 nM.

As to “CUGUUAUAGGUCCAUUUUAACAACAUGAGGAUCACCCAUGUGCAGGAUAUCGUGUUAAUUUUCAUCGAGAAGGGCAUAGUCACG”, the “apparent Kd” value is, setting by setting: under setting [1], 27.2 nM; under setting [2], 58.4 nM.

With “GGCGGGAAUGAGAAGGGUCACAUGAGGAUCACCCAUGUGCUCUUCGCCGUGACAGGAUAUCAUUGCCGUCAGGUUAGAUUUUUG”, the “apparent Kd” value was determined as 8.42 nM under setting [1] and 24.7 nM under setting [2].

For the sequence “UUGGACGUUGUAGGAUAUGUAGGAUAUUCCUACAUGAGGAUCACCCAUGUUGACAUGGAAGAAGGACAGAAGGACGAUGUCCAU”, the “apparent Kd” value is, setting by setting: under setting [3], 277 nM; under setting [4], 5.32 nM.

With “AAGGGUACUUUCGGAACGACAUGAGGAUCACCCAUGUAUACUGAGGAUAUCUACUACUAAGGACGGGAGAAGGCAGUGUAAUGU”, the “apparent Kd” value worked out at 18 nM under setting [1] and 20.3 nM under setting [2].

For the sequence “CAAUGGUUCCUUAUACUCUCGUCACAUGAGGAUCACCCAUGUAGAAGGCAGCCGGGCUGUCAGGCUGAGGAUAUACAUUUAAAA”, the “apparent Kd” value under setting [1] turned out to be 17.8 nM and the “apparent Kd” value under setting [2] was determined as 54.9 nM.

Regarding “CAGGCCUUAGGAUAUACACGGUGUCGAACGAGCUCCUACACACAUGAGGAUCACCCAUGUAGAAGGAAGGGAUA”, the “apparent Kd” value runs as follows: under setting [1], 24.6 nM; under setting [2], 32 nM.

Turning to “UAUGAAUGAGGAUAUGCAUAGUAGACUCCUCAUUUCUUCGGACAUGAGGAUCACCCAUGUAGAAGGCGUUGCGU”, the “apparent Kd” value turned out to be 33.1 nM under setting [1] and 58 nM under setting [2].

Regarding “GUAGCAUACCGAGGAUAUUCUAACCGGAAACGGACAUGAGGAUCACCCAUGUGGCGAAAGCCUUGGGAGAAGGCGGAAUGCUAC”, the “apparent Kd” value reads like this: under setting [3], 12.3 nM; under setting [4], 12.8 nM.

Consider “CCGCUAAAUGGAGGAUAUGGAGCCUUAUUGGCUCCAGAAGGUCAAAACAUGAGGAUCACCCAUGUGCGGCGGUCUAAUGACCGA”, for which the “apparent Kd” value was 186 nM under setting [3] and 50.2 nM under setting [4].

On to “CUAUAGAUAUCAGGAUAUCUAUUUCCUACAUGAGGAUCACCCAUGUAGAUGAUCACCCAUGUAAAGGAGAAGGGAUAUCUAUAG”, for which the “apparent Kd” value by setting is: under setting [3], 361 nM; under setting [4], 169 nM.

In the case of “ACAUACAUUCGAGGAUAUCGGUGAACAAAUUAACGAGAAGGCGAUAAAAUUUUUAAUCUUAUGAACAUGAGGAUCACCCAUGUA”, the “apparent Kd” value under setting [3] came to 21.3 nM and the “apparent Kd” value under setting [4] stood at 18.5 nM.

On to “AUCCUGCGAGGAUAUACAUAGUGACGUCUGUUAGGUCUCAAACAUGAGGAUCACCCAUGUAGAAGGUGCGUCAC”, for which the “apparent Kd” value under setting [1] was 19.4 nM and the “apparent Kd” value under setting [2] turned out to be 18.2 nM.

As to “CCUCCACAUGAGGAUCACCCAUGUCAGGAUAUCGUGUGUUUUUUUUCGGCCGCGCGUGCGAGAAGGGACGUCUU”, the “apparent Kd” value under setting [1] stood at 19.5 nM and the “apparent Kd” value under setting [2] was 19.8 nM.

Consider “AAAAACAGAGGAUAUACAAAAUUAUGACGAAAGUCAUAAAAACAUGAGGAUCACCCAUGUAGAAGGCUGGAAAA”, for which the “apparent Kd” value is, setting by setting: under setting [1], 30.4 nM; under setting [2], 28.9 nM.

Take “UUAAAUCAUGUAGGAUAUGCAUGGCGAAGCUACGCAGAAGGACAUGAGGAUCACCCAUGUUAAAGCUACCGAGUUCGGUGGCAA”: the “apparent Kd” value was determined as 116 nM under setting [1] and 156 nM under setting [2].

Consider “GAGUGGUGGAAAGGAUAUGCAUUGUUAUUCACUGUAGAAGGUUCUAACAUGAGGAUCACCCAUGUAGGACUAUUCCUGUGUUUU”, for which the “apparent Kd” value is 13.3 nM under setting [3] and 12.6 nM under setting [4].

In the case of “AGUCCAGAAGGAUAUACAUAGGUGAAAAAAAAAAAAAAACUACAUGAGGAUCACCCAUGUAGAAGGUCUGGACA”, the “apparent Kd” value under setting [1] is 93.5 nM and the “apparent Kd” value under setting [2] worked out at 46 nM.

For “UUGGCGCGAUCCUGGGUCUCACAUGAGGAUCACCCAUGUAGAGAGGAUAUGCAUAGGGCCCAUUGGCAGAAGGCUCUACAUGAG”, the “apparent Kd” value came out at 101 nM under setting [1] and 47.3 nM under setting [2].

For “ACAUGAGGAUCACCCAUGUUAUAUGGGAAUUAAUUUAUUUGUAGAAGGAUGUUUUCUUGUUAGUCAUAGGAUAUACUAUUAAAU”, the “apparent Kd” value under setting [1] amounted to 255 nM and the “apparent Kd” value under setting [2] was 158 nM.

For the sequence “UGAUAGGACAGAGGAUAUACGUGCUAGAGAUACUAGCAAAAUUUCCUAACAUGAGGAUCACCCAUGUAGAAGGCUGUCCUAUCU”, the “apparent Kd” value under setting [1] amounted to 6.73 nM and the “apparent Kd” value under setting [2] came out at 14.2 nM.

Turning to “UUGUUGUAUGUAGGAUAUGCAUAUUGUUAUUAUGCAGAAGGACAUGAGGAUCACCCAUGUAUAUUAUUAUUAUAUGUUAUAUAU”, the “apparent Kd” value by setting is: under setting [1], 23.5 nM; under setting [2], 27.8 nM.

In the case of “CGGUACUGAGGAUAUACAUGAGGAUCACCCAUGUGUUCCAGCUAGCGUACUGGCAUUUGUAGAAGGCGGUGCUG”, the “apparent Kd” value runs as follows: under setting [1], 16.8 nM; under setting [2], 48 nM.

As for “GUGCUUAACUAGAAGGCCGAUAGCAAAGCUAUCGGAGGAUAUGGGUUCCGGAAACGGACAUGAGGAUCACCCAUGUGGCACAAA”, the “apparent Kd” value is, setting by setting: under setting [3], 121 nM; under setting [4], 14.6 nM.

“GUGGCGACUGAGAAGGUACGCAUAAAAGAGAAGUAAGGAUAUCAGUCACAUGAGGAUCACCCAUGUGUUGGAAAGAUCCUUAAA”: the “apparent Kd” value reads like this: under setting [1], 10.4 nM; under setting [2], 37.9 nM.

As to “UAUGGUUAAGUCAGGAUAUACGUGCAGUUAUCUGAGUAGAAGGGACAUGAGGAUCACCCAUGUAUGGUAGUGUU”, the “apparent Kd” value reads like this: under setting [1], 75.3 nM; under setting [2], 86.4 nM.

“GGGAUCACCGUCAGGAUAUGUGACCGUACUAUCGGGCAGAAGGGACAUGAGGAUCACCCAUGUUGUCGUAGACU”: the “apparent Kd” value was found to be 20.7 nM under setting [1] and 58.1 nM under setting [2].

Consider “UAAUCUCAGAUAGGAUAUAUAGGAUAACUUAAGACCUAACAUGAGGAUCACCCAUGUGAUUAUUCGUAGAAGGAUCAUUGACCC”, for which the “apparent Kd” value under setting [4] stood at 171 nM.

On to “GCGUUACAUGAGGAUCACCCAUGUGAGGAUAUGGUGCGGUAGUGUCCUGUCGCGUACUCCAGAAGGCACGGGUG”, for which the “apparent Kd” value runs as follows: under setting [1], 215 nM; under setting [2], 91.7 nM.

Regarding “UUCCUGGUGUAGAAGGAGGCCGAGCUCAAGCGGACGUCCUGAAUUGCGGGCCUAGGAUAUACAUGAGGAUCACCCAUGUACGGA”, the “apparent Kd” value was found to be 39.8 nM under setting [1] and 111 nM under setting [2].

For “CGCGAAAACAUAGGAUAUUGUUACAUGAGGAUCACCCAUGUCAACCAUGUAGCUCGAAUUGUUGACAAGAAGGAUGAGGUCGCG”, the “apparent Kd” value reads like this: under setting [3], 48.3 nM; under setting [4], 103 nM.

On to “GGACGUCUCGUUUACAUGAGGAUCACCCAUGUCGAUAGACAUGAGGAUAUGGAUCCGAAUCGGAUCCAGAAGGCAUGGACGUCC”, for which the “apparent Kd” value is, setting by setting: under setting [3], 486 nM; under setting [4], 35 nM.
